The record followed here is ChEMBL document CHEMBL1152198, “C-2-aryl O-substituted HI-236 derivatives as non-nucleoside HIV-1 reverse-transcriptase inhibitors” (Bioorg Med Chem, 2008).

Data set [1] has as its system MT2. Description: Cytotoxicity against mock-infected human MT2 cells after 5 days by MTT assay. It counts as cell-based. The settings on record: mt2, 120 h. Put shortly: (§1)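 Infected (Y181C, MOI 0.1) or mock-infected MT-2 cells at 1×10^5 cells/mL exposed 5 days to graded compound concentrations in RPMI 1640/10% dFBS/kanamycin, triplicate. Viability by MTT (5 h), acidified isopropanol lysis, absorbance 595 nm. CC50 read from triplicate-mean dose-response curves as concentration reducing viable cells by 50%.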
A general note: Tetrazolium dyes change colour on reduction, which living cells bring about.

A short description of data set [2]: Therapeutic index, ratio of CC50 for human MT2 cells to EC50 for HIV1 3B. It counts as cell-based. The conditions noted are these: read-out: Ratio CC50/EC50. The essentials: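 MT-2 cells at 1×10^5 cells/mL, HIV-III_B or mock infection at MOI 0.1, 5 days with graded compound, triplicate; MTT read-out at 595 nm. Index computed as CC50 (mock-infected cells) over EC50 (viral replication), both from dose-response curves.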

The test system of data set [3] is Human immunodeficiency virus 1. As to the kind of experiment: Antiviral activity against wild-type HIV1 3B infected in human MT2 cells assessed as inhibition of viral replication after 5 days by MTT assay. The conditions noted are these: Human immunodeficiency virus 1, 3B, MT2, 120 h.
Data set [4] has as its target Human immunodeficiency virus type 1 reverse transcriptase (Human immunodeficiency virus 1, UniProt Q72547). As to the kind of experiment: Inhibition of HIV1 3B reverse transcriptase. Put shortly:
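Steady-state single-nucleotide incorporation: 6 nM RT (active-site titrated) pre-incubated at least 15 min with 1 μM 5'-radiolabeled primer/template, then at least 15 min on ice with inhibitor (DMSO under 2%, DMSO-only control). Started with 5 μM dTTP and 10 mM MgCl2 (final), 15 min at 37 °C, EDTA quench. Products resolved on 20% denaturing PAGE; hyperbolic fit gives IC50.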

Data set [5] has as its system Human immunodeficiency virus 1. Description: Antiviral activity against nevirapine-resistant HIV1 with reverse transcriptase Y181C mutation in human MT2 cells assessed as inhibition of viral replication after 5 days by MTT assay. It counts as functional, organism-based. The conditions noted are these: Human immunodeficiency virus 1, MT2, 120 h. Put shortly:
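MT-2 cells at 1×10^5 cells/mL infected at MOI 0.1 (wild-type HIV-III_B or Y181C mutant), cultured 5 days in RPMI 1640 with 10% dFBS and kanamycin across a range of compound concentrations, triplicate wells. MTT added for 5 h, cells lysed with acidified isopropanol, A595 read. EC50 taken from dose-response curves of triplicate means as concentration inhibiting viral replication by 50%.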

For data set [6], the system named is MT2. As to the kind of experiment: Cytotoxicity against HIV1 Y181C mutant infected human MT2 cells after 5 days by MTT assay. It counts as cell-based. The conditions noted are these: mt2, 120 h. The essentials: as §1
A short description of data set [7]: Therapeutic index, ratio of CC50 for HIV1 Y181C mutant infected human MT2 cells to EC50 for HIV1 with reverse transcriptase Y181C mutation. The conditions noted are these: read-out: Ratio CC50/EC50. It counts as cell-based. The essentials: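 MT-2 cells (1×10^5 cells/mL), infected with Y181C mutant HIV-1 at MOI 0.1 or mock-infected, were cultured 5 days in RPMI 1640 with 10% dFBS and kanamycin at varying compound concentrations, in triplicate. MTT was added for 5 h, cells were lysed with acidified isopropanol, and A595 was read. EC50 (50% inhibition of viral replication) and CC50 (50% loss of viable cells) came from averaged dose-response curves.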

Molecules are shown by their SMILES.

One may read the CC50 as the concentration giving 50% cytotoxicity. Higher therefore signals better tolerance by the cells. By EC50 is commonly meant the concentration needed to bring the measured effect to its halfway point. Consider `CC#CCOc1ccc(OC)cc1CCNC(=S)Nc1ccc(Br)cn1`, for which the midpoint of cytotoxicity in the data set with MT2 [1], the CC50, lay at 20000 nM. In addition, in data set [2], the selectivity ratio stood at 74. The EC50 in data set [3] amounted to 270 nM.

The IC50 is the concentration needed to halve the response being measured. Read a low IC50 as inhibition by little substance. In the data set with MT2 [1], `COC(=O)COc1ccc(OC)cc1CCNC(=S)Nc1ccc(Br)cn1` registered a CC50 of 48000 nM. Further, in data set [2], the selectivity ratio turned out to be 4. Besides, the IC50 in data set [4] was 100 nM. Also, the concentration for a half-maximal effect (EC50) in data set [3] is 12000 nM.

In the data set with MT2 [1], `C#CCOCCOCCOc1ccc(OC)cc1CCNC(=S)Nc1ccc(Br)cn1` registered a CC50 of 6800 nM. The selectivity ratio in data set [2] worked out at 17. Also, the EC50 in data set [3] is 390 nM.

Consider `COc1ccc(OC)c(CCNC(=S)Nc2ccc(Br)cn2)c1`, for which the CC50 with MT2 [1] is 1000 nM; in the data set on MT2 [6], 18000 nM. For the same compound, the values for the selectivity ratio in data set [2] and in data set [7] were 21 and 15, respectively. This compound also came in with an IC50 in data set [4] of 28 nM. Also, the EC50 came out at 1200 nM in data set [5] and 48 nM in data set [3].

In the data set on MT2 [1], `C#CCCCOc1ccc(OC)cc1CCNC(=S)Nc1ccc(Br)cn1` yielded a cytotoxic concentration (CC50) of 10000 nM. Also, the selectivity ratio in data set [2] is 40. For the same compound, the midpoint of inhibition in data set [4], the IC50, lay at 27 nM. The EC50 in data set [3] amounted to 250 nM.

On to `COc1ccc(OCCOCc2ccccc2)c(CCNC(=S)Nc2ccc(Br)cn2)c1`, for which the CC50 with MT2 [1] was 5800 nM. In addition, in data set [2], the selectivity ratio was 3. Also, the EC50 in data set [3] was 2000 nM.

`COc1ccc(OCCO)c(CCNC(=S)Nc2ccc(Br)cn2)c1` displayed a CC50 in the data set with MT2 [1] of 1000 nM. The selectivity ratio in data set [2] is 83. The midpoint of inhibition in data set [4], the IC50, lay at 19 nM. Moreover, in data set [3], the EC50 came out at 12 nM.

For the compound `C#CCCOc1ccc(OC)cc1CCNC(=S)Nc1ccc(Br)cn1`, the CC50 in the data set on MT2 [1] is 1000 nM; in the data set on MT2 [6] it was 4000 nM. Besides, the selectivity ratio in data set [2] is 38; in data set [7], greater than 20. For the same compound, in data set [4], 3.8 nM corresponded to half-maximal inhibition (IC50). Also, the EC50 in data set [5] is less than 200 nM; in data set [3], 26 nM.

`C#CCOc1ccc(OC)cc1CCNC(=S)Nc1ccc(Br)cn1`: it took 100 nM to reach half-maximal cytotoxicity in the data set with MT2 [1] (CC50). In addition, in data set [2], the selectivity ratio amounted to 2. Besides, in data set [3], the EC50 was 52 nM.

The compound `COc1ccc(OCc2ccccc2)c(CCNC(=S)Nc2ccc(Br)cn2)c1` returned a CC50 with MT2 [1] of 4000 nM. Besides, the selectivity ratio in data set [2] amounted to 18. Moreover, the EC50 in data set [3] is 220 nM.

In the data set on MT2 [1], `CCCOc1ccc(OC)cc1CCNC(=S)Nc1ccc(Br)cn1` had a CC50 of 100 nM. In addition, the selectivity ratio in data set [2] came out at 1. In addition, in data set [3], the EC50 was 95 nM.

Take `COc1ccc(OCC#N)c(CCNC(=S)Nc2ccc(Br)cn2)c1`: in the data set on MT2 [1], the CC50 was 5500 nM. In addition, the selectivity ratio in data set [2] came to 46. For the same compound, the EC50 in data set [3] worked out at 120 nM.

In the data set with MT2 [1], `COc1ccc(OCCCO)c(CCNC(=S)Nc2ccc(Br)cn2)c1` returned a CC50 of 8500 nM. Further, in data set [2], the selectivity ratio was determined as 94. In data set [4], this compound registered an IC50 of 24 nM. Moreover, the EC50 in data set [3] is 98 nM.

`C=CCOc1ccc(OC)cc1CCNC(=S)Nc1ccc(Br)cn1` displayed a CC50 in the data set with MT2 [1] of 11000 nM. The selectivity ratio in data set [2] is 55. In addition, the EC50 in data set [3] turned out to be 200 nM.

On to `C#CCOCCOc1ccc(OC)cc1CCNC(=S)Nc1ccc(Br)cn1`, for which, in the data set with MT2 [1], it took 9500 nM to reach half-maximal cytotoxicity (CC50). In data set [4], inhibition was half-maximal at 41 nM (IC50). For the same compound, the EC50 in data set [3] turned out to be 95 nM.

Consider `COc1ccc(OCCCC#N)c(CCNC(=S)Nc2ccc(Br)cn2)c1`, for which half-maximal cytotoxicity in the data set on MT2 [1] (CC50) was put at 3800 nM. Also, the selectivity ratio in data set [2] was 76. For the same compound, in data set [3], the EC50 is 50 nM.
